In BindingDB's records for doi:10.1021/jm00074a030 (Wellcome Research Laboratories, 1993) one finds Ki data, which are given here for three molecules.

A word on the Ki: it is a dissociation constant, usually derived from enzyme kinetics or from competition with a known ligand. High values mean lower affinity, low ones higher affinity.

In the assay the target is Thymidylate synthase (Homo sapiens, UniProt P04818). The experiment in a line: Inhibition of purified human thymidylate synthase (TS) isolated from an Escherichia coli harboring a plasmid with thy A gene cloned from SV40 transformed human fibroblast cells. The method in brief:
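Purified recombinant human TS, expressed in E. coli from a thyA gene cloned from SV40-transformed human fibroblasts. Inhibition was measured by a modified tritium-release assay. Ki was estimated by treating compounds as tight-binding noncompetitive inhibitors.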

Thymidylate synthase, sequence (P04818 whole entry): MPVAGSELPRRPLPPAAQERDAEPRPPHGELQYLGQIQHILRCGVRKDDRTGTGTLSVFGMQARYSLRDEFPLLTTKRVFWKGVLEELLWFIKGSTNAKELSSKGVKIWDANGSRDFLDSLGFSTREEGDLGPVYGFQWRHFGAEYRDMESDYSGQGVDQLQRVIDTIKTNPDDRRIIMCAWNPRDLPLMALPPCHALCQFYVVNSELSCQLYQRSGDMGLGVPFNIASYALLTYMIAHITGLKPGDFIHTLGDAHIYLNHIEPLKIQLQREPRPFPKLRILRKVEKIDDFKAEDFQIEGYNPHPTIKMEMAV

Turning to `Nc1nc(O)c2c(ccc3ccc(NS(=O)(=O)c4ccc(C(=O)N[C@@H](CCC(=O)O)C(=O)O)cc4)cc32)n1`, the Ki stood at 100 nM.
As for `Nc1nc2ccc3cc(S(=O)(=O)Nc4ccc(C(=O)N[C@@H](CCC(=O)O)C(=O)O)cc4)c(Br)cc3c2c(=O)[nH]1`, the figure is 16400 nM; as for `Nc1nc(O)c2c(ccc3ccc(Br)cc32)n1`, 20 nM.
